# Reference: ChEMBL document CHEMBL3352006, “Further evaluation of novel structural modifications to scaffolds that engender PLD isoform selective inhibition” (Bioorg Med Chem Lett, 2014)
# Experiments:
# [1] = test system: Calu-1; assay: Selectivity ratio of IC50 for PLD2 (unknown origin) expressed in HEK293-gfp cells to IC50 for PLD1 (unknown origin) expressed in human Calu1 cells; type: cell-based
# Method in brief: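 Both IC50s come from cellular assays. PLD1 was measured in Calu-1 cells and PLD2 in HEK293-gfp PLD2 cells. Each IC50 was determined in triplicate. The value is the PLD2 IC50 divided by the PLD1 IC50.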
# [2] = biological target: T1, Phospholipase D1 (Homo sapiens, UniProt Q13393); assay: Inhibition of PLD1 (unknown origin) expressed in human Calu1 cells by cell-based assay; parameters: species or system Calu-1
# T1 sequence (Q13393 whole entry): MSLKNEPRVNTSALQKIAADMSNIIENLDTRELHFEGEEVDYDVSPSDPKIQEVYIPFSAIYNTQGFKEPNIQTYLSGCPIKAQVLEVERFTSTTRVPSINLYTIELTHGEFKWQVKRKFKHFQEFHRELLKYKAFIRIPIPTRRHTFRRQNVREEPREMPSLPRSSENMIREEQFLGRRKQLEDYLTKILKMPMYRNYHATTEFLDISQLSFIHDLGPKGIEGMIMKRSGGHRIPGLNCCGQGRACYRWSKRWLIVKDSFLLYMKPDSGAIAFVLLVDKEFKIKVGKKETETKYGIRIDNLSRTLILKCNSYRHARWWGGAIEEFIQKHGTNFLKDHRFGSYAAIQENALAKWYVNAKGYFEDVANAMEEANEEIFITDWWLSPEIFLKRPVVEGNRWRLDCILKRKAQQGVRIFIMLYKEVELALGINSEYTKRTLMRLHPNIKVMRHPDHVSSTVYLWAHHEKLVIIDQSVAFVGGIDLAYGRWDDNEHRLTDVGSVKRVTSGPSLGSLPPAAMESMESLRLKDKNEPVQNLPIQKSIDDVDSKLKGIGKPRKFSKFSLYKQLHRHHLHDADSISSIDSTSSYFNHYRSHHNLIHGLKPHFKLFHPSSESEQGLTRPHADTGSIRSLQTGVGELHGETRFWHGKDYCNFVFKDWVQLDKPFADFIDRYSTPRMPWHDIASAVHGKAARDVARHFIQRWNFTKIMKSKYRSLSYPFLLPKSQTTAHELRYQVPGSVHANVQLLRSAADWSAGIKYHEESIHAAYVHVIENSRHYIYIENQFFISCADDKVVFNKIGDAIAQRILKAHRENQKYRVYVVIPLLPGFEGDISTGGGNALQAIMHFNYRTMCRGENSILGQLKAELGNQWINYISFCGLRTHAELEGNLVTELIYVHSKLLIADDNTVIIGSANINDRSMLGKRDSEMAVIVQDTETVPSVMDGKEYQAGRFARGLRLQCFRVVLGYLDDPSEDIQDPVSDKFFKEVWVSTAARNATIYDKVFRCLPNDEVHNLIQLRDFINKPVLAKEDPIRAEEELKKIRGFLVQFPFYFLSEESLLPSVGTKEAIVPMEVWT
# [3] = biological target: D(2) dopamine receptor (Homo sapiens, UniProt P14416); assay: Inhibition of dopamine D2 receptor (unknown origin)
# [4] = biological target: Phospholipase D2 (Homo sapiens, UniProt O14939); assay: Inhibition of PLD2 (unknown origin) expressed in HEK293-gfp cells by cell-based assay
# Method in brief: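 Cellular assay in HEK293-gfp PLD2 cells; each IC50 determined in triplicate.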
# [5] = test system: Calu-1; assay: Selectivity ratio of IC50 for PLD1 (unknown origin) expressed in human Calu1 cells to IC50 for PLD2 (unknown origin) expressed in HEK293-gfp cells; type: cell-based
# Chain of Phospholipase D2 (O14939 whole entry): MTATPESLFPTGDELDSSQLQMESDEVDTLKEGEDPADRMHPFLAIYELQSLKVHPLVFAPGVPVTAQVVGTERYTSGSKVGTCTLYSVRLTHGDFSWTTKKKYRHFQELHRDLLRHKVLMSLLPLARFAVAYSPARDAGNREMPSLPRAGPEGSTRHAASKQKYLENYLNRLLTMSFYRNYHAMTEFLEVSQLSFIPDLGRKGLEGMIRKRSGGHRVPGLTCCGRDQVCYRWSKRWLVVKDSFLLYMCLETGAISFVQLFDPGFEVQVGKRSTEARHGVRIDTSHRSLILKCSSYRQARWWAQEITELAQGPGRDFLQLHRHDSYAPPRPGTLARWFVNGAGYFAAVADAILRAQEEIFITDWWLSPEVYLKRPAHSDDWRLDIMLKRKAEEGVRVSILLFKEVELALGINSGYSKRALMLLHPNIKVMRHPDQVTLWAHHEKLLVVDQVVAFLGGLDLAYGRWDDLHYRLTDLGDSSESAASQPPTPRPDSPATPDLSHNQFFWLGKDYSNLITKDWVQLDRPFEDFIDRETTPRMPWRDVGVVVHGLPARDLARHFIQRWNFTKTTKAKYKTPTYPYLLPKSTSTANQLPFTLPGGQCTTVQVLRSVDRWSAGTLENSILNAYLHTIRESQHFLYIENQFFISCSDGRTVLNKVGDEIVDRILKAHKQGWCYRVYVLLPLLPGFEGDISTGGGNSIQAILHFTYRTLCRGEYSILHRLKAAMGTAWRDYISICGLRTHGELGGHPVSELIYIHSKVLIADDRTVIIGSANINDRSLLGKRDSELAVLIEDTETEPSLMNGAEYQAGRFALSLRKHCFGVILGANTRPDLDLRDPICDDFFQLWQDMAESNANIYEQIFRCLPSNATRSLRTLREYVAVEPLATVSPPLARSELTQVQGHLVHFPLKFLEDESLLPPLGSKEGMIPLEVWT
# Chain of D(2) dopamine receptor (P14416 whole entry): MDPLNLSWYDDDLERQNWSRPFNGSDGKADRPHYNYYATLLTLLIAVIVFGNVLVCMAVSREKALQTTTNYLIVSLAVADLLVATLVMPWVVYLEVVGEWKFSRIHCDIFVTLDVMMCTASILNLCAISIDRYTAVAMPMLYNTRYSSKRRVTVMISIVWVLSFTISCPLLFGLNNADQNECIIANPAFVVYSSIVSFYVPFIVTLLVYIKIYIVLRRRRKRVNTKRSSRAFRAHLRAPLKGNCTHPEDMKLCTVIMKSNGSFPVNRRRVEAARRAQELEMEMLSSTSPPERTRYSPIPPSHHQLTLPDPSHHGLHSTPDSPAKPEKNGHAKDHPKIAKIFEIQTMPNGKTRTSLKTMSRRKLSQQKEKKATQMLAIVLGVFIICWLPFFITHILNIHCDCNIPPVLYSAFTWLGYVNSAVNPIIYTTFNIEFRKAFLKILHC
SMILES,Ratio IC50 [1],IC50 [2] [nM],IC50 [3] [µM],IC50 [4] [nM],Ratio IC50 [5]
CC1CC(n2c(=O)[nH]c3ccccc32)CCN1CCNC(=O)c1ccc(F)cc1 (stereo not drawn),11.5,636,,,
O=C(NCCN1CCC(n2c(=O)[nH]c3ccccc32)C(F)C1)c1ccc(F)c(F)c1 (stereo not drawn),4.7,21,> 10,,
O=C(NCCN1CC2CC(n3c(=O)[nH]c4ccccc43)CC2C1)c1ccc2ccccc2c1 (stereo not drawn),7.3,244,,,
O=C(NCCN1CC2CC(n3c(=O)[nH]c4ccccc43)CC2C1)c1ccc(F)cc1 (stereo not drawn),4,870,,3570,
O=C(NCCN1CC2CC(n3c(=O)[nH]c4ccccc43)CC2C1)c1ccc(Br)cc1 (stereo not drawn),5.5,468,,,
O=C(NCCN1CC2CC(n3c(=O)[nH]c4ccccc43)CC2C1)c1cc2cc(F)ccc2[nH]1 (stereo not drawn),5.4,230,,1240,
O=C(NCCN1CC2CC(n3c(=O)[nH]c4ccccc43)CC2C1)c1cc2ccccc2[nH]1 (stereo not drawn),3,72,,220,
O=C(NCCN1CC2CC(n3c(=O)[nH]c4ccccc43)CC2C1)c1ccc(F)c(F)c1 (stereo not drawn),3.9,820,,3250,
CC(CNC(=O)c1ccc2ccccc2c1)N1CCC2(CC1)C(=O)NCN2c1ccccc1 (racemic),,315,,64,5
CC(CNC(=O)c1ccc(F)cc1)N1CCC2(CC1)C(=O)NCN2c1ccccc1 (racemic),,1490,,290,5
CC(CNC(=O)c1ccc(Br)cc1)N1CCC2(CC1)C(=O)NCN2c1ccccc1 (racemic),,230,,120,2
CC(CNC(=O)c1cc2cc(F)ccc2[nH]1)N1CCC2(CC1)C(=O)NCN2c1ccccc1 (racemic),,35,,18,2
CC(CNC(=O)c1cc2ccccc2[nH]1)N1CCC2(CC1)C(=O)NCN2c1ccccc1 (racemic),,21,,6,3
CC(CNC(=O)c1ccc(F)c(F)c1)N1CCC2(CC1)C(=O)NCN2c1ccccc1 (racemic),,1080,,17,63
CC1CC(n2c(=O)[nH]c3ccccc32)CCN1CCNC(=O)[C@@H]1C[C@H]1c1ccccc1 (relative stereo),24,115,,,
O=C(NCCN1CC2CC(n3c(=O)[nH]c4ccccc43)CC2C1)[C@@H]1C[C@H]1c1ccccc1 (relative stereo),,1080,,115,
